Reference: ChEMBL document CHEMBL2396639, “Peptidomimetic modification improves cell permeation of bivalent farnesyltransferase inhibitors” (Bioorg Med Chem, 2013)
Blank lines part the entries; values can stand above or below the molecule they belong to. Calls of active or inactive are those of the source. The calls are words filed in the database; no cut-off is given here. Residues, ends and D or L forms follow the SMILES beside them. *: point of attachment. X1 = NCC(CN)CCOc1cc(C(=O)*)cc(OCCC(CN)CN)c1OCCC(CN)CN; Ahx = NCCCCCC(=O)O

Columns and labels:
[1] = target: T1, Protein farnesyltransferase (Homo sapiens, UniProt P49354+P49356); assay: Inhibition of FTase (unknown origin)-mediated K-Ras4B model peptide KKKKKKSK(Dans)TKCVIM farnesylation by microplate reader analysis; type: protein-complex assay
How it was run: (§1)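 Recombinant mammalian FTase (50 nM) with dansylated K-Ras4B peptide (1 μM) and FPP (5 μM). Compound tested at 0–500 μM in 50 mM Tris HCl pH 7.5 at 30 °C. Reagents spotted separately, and buffer addition starts the reaction. Fluorescence (ex 340/em 520 nm) followed for 5 min on a plate reader, n = 3. IC50 converted to Ki by Cheng-Prusoff with peptide Km 0.033 μM.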

[2] = target: T1, Protein farnesyltransferase; assay: Inhibition of recombinant FTase (unknown origin)-mediated K-Ras4B model peptide KKKKKKSK(Dans)TKCVIM farnesylation by fluorescence plate reader analysis in presence of FPP; type: protein-complex assay; how it was run: as §1
[3] = system: A549; assay: Drug uptake in human A549 cells assessed as accumulation on plasma membrane at 25 uM after 3 hrs by confocal microscopy; type: ADME, cell-based; settings: a549, 3 h
How it was run: (§2)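 A549 cells grown in RPMI 1640 with 10% heat-inactivated FBS at 37 °C, 5% CO2. Seeded on glass dish at 1×10^5 cells/mL, adhered overnight. Fluorescent BODIPY-labelled compound added from DMSO stock at 25 μM (0.1% DMSO final), 3 h at 37 °C. Cells washed four times with PBS, covered with Opti-MEM, imaged by laser scanning confocal microscopy.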

[4] = Drug uptake in human A549 cell cytosol at 25 uM after 3 hrs by confocal microscopy; type: ADME, cell-based; how it was run: as §2
[5] = Drug uptake in human A549 cell nucleus at 25 uM after 3 hrs by confocal microscopy; type: ADME, cell-based; settings: a549, 3 h; how it was run: as §2
[6] = target: T1, Protein farnesyltransferase; assay: Inhibition of FTase-mediated prenylation in human T24 cells assessed as inhibition of HDJ-2 processing at 10 to 100 uM treated twice on day 1 and day 3 followed by incubation for 4 days by Western blot analysis; type: cell-based; settings: T-24
How it was run: (§3)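 T24 cells (MEM) or A549 cells (RPMI 1640), each with 10% bovine serum. Cells treated twice with compound at 10, 30 and 100 μM, or DMSO control, then harvested on day 4 and lysed in Tris pH 7.6/Triton X-100 buffer. Lysate (5 µg) run on 7.5% SDS-PAGE, transferred to PVDF, probed with anti-HDJ-2. Read as band shift from processed to unprocessed HDJ-2, detected by HRP anti-rabbit IgG with ECL.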

[7] = system: T-24; assay: Inhibition of GGTase1-mediated prenylation in human T24 cells assessed as inhibition of Rap1A processing at 10 to 100 uM treated twice on day 1 and day 3 followed by incubation for 4 days by Western blot analysis; type: cell-based
How it was run: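 T24 cells grown in MEM with 10% bovine serum. Treated twice with compound at 10, 30 and 100 μM, or DMSO control, then harvested on day 4 and lysed. Lysate (5 µg) run on 12.5% SDS-PAGE, transferred to PVDF, probed with anti-Rap1A. Geranylgeranylation read as shift from processed to unprocessed Rap1A band, detected by HRP anti-rabbit IgG with ECL.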

[8] = target: T1, Protein farnesyltransferase; assay: Inhibition of FTase-mediated prenylation in human A549 cells assessed as inhibition of HDJ-2 processing at 10 to 100 uM treated twice on day 1 and day 3 followed by incubation for 4 days by Western blot analysis; type: cell-based; how it was run: as §3
[9] = system: A549; assay: Cellular uptake in human A549 cells at 25 uM after 3 hrs by confocal microscopy; type: ADME, cell-based; settings: a549, 3 h; how it was run: as §2

Structure (SMILES): CC[C@H](C)[C@H](NC(=O)[C@@H](NC(=O)[C@@H](N)CS)C(C)C)C(=O)N[C@@H](CCSC)C(=O)O
- Ki [1]: 1100 nM

Structure (SMILES): CSCC[C@H](NC(=O)c1ccc(NC[C@@H](N)CS)cc1)C(=O)O
- Ki [2]: 785 nM

Structure (SMILES): CC[C@H](C)[C@H](NC(=O)[C@@H](NC(=O)[C@H](CS)NC(=O)CCNC(=O)[C@H](CCCCNC(=O)CCC1=C2C(C)=CC(C)=[N+]2[B-](F)(F)n2c(C)cc(C)c21)NC(=O)c1cc(OCCC(CN)CN)c(OCCC(CN)CN)c(OCCC(CN)CN)c1)C(C)C)C(=O)N[C@@H](CCSC)C(=O)O
- Drug uptake [3]: Not Active

Further lines, with some results ahead:

- Ki [2]: 837 nM
Structure (SMILES): CSCC[C@H](NC(=O)c1ccc(NC[C@H](CS)NC(=O)CCCCCNC(=O)c2cc(OCCC(CN)CN)c(OCCC(CN)CN)c(OCCC(CN)CN)c2)cc1)C(=O)O

- Drug uptake [4]: Active
- Drug uptake [5]: Not Active
Structure (SMILES): COC(=O)[C@H](CCSC)NC(=O)c1ccc(NC[C@H](CS)NC(=O)CCNC(=O)[C@H](CCCCNC(=O)CCC2=C3C(C)=CC(C)=[N+]3[B-](F)(F)n3c(C)cc(C)c32)NC(=O)c2cc(OCCC(CN)CN)c(OCCC(CN)CN)c(OCCC(CN)CN)c2)cc1

- inhibition [6]: Active
- inhibition [8]: Active
Structure (SMILES): COC(=O)[C@H](CCSC)NC(=O)c1ccc(NC[C@H](CS)NC(=O)CCCCCNC(=O)c2cc(OCCC(CN)CN)c(OCCC(CN)CN)c(OCCC(CN)CN)c2)cc1
- inhibition [7]: inactive

- Ki [1]: 5 nM
- inhibition [8]: inactive
- Ki [2]: 15 nM
Structure (SMILES): CC[C@H](C)[C@H](NC(=O)[C@@H](NC(=O)[C@H](CS)NC(=O)CCCCCNC(=O)c1cc(OCCC(CN)CN)c(OCCC(CN)CN)c(OCCC(CN)CN)c1)C(C)C)C(=O)N[C@@H](CCSC)C(=O)O ({X1-Ahx}-CVIM-OH)

- Drug uptake [9]: Active
Structure (SMILES): CC1=CC(C)=[N+]2C1=C(CCC(=O)NCCCC[C@H](NC(=O)c1cc(OCCC(CN)CN)c(OCCC(CN)CN)c(OCCC(CN)CN)c1)C(=O)O)c1c(C)cc(C)n1[B-]2(F)F
